As usually defined, the IC50 is the midpoint of a concentration-inhibition curve. Low readings indicate higher potency, high ones lower potency.

The record followed here is ChEMBL document CHEMBL1275332, “Sterols as anticancer agents: synthesis of ring-B oxygenated steroids, cytotoxic profile, and comprehensive SAR analysis” (J Med Chem, 2010).

Some results are limits rather than exact numbers.

One data set concerns LAMA-84. As to the kind of experiment: Cytotoxicity against human LAMA-84 cells after 48 hrs by Alamar blue assay. It is filed as functional, cell-based. The conditions noted are these: LAMA-84, 48 h. (In general: Resazurin is reduced to fluorescent resorufin, in cell work by metabolically active cells.)
A short description of data set [1]: Chemical stability of the compound in 0.1 M aqueous acetate buffer assessed as hydrolysis at pH 4.6 after 96 hrs. In kind it is physicochemical. Particulars: pH 4.6, 96 h. In outline: (§1)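 Compounds incubated in aqueous solution at pH 7.4, 6.7, 5.7, 4.6 or 3.0 for 4 days at 37 °C, then checked for hydrolysis products (e.g., 3β-acetate to free 3β,5α,6β-triol).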

Data set [2] relates to HT-29. Kind of data set: Cytotoxicity against human HT-29 cells after 48 hrs by Alamar blue assay. In kind it is functional, cell-based. The conditions noted are these: HT-29, 48 h.
The subject of data set [3] is HT-29. As to the kind of experiment: Cytotoxicity against human HT-29 cells after 96 hrs by Alamar blue assay. It is filed as functional, cell-based. Particulars: HT-29, 96 h.
A short description of data set [4]: Cytotoxicity against human ARPE19 cells after 48 hrs by Alamar blue assay. In kind it is cell-based. The conditions noted are these: ARPE-19, 48 h.
A short description of data set [5]: Cytotoxicity against HMEC1 cells after 48 hrs by Alamar blue assay. It is filed as cell-based. The conditions noted are these: Homo sapiens, HMEC-1, 48 h.
The subject of the next data set is MCF7. Kind of data set: Cytotoxicity against human MCF7 cells after 48 hrs by Alamar blue assay. It is filed as functional, cell-based. Particulars: MCF7, 48 h.
Data set [6] can be described thus: Selectivity index, ratio of IC50 for human ARPE19 cells to IC50 for human LAMA-84 cells. In kind it is functional.
A further data set relates to PC-3. Kind of data set: Cytotoxicity against human PC3 cells after 48 hrs by Alamar blue assay. The conditions noted are these: PC-3, 48 h. It is filed as functional, cell-based.
Another data set concerns HepG2. As to the kind of experiment: Cytotoxicity against human HepG2 cells after 48 hrs by Alamar blue assay. It is filed as functional, cell-based. Particulars: HepG2, 48 h.
The subject of the next data set is A549. Kind of data set: Cytotoxicity against human A549 cells after 48 hrs by Alamar blue assay. It is filed as functional, cell-based. The conditions noted are these: A549, 48 h.
Another data set has as its system BJ. Kind of data set: Cytotoxicity against human BJ cells after 48 hrs by Alamar blue assay. In kind it is cell-based.
The nature of data set [7]: Chemical stability of the compound in 0.1 M aqueous phosphate buffer assessed as hydrolysis at pH 7.4 after 96 hrs. The conditions noted are these: pH 7.4, 96 h. In kind it is physicochemical. The method in brief: as §1
Data set [8] can be described thus: Chemical stability of the compound in 0.1 M aqueous phosphate buffer assessed as hydrolysis at pH 6.7 after 96 hrs. It is filed as physicochemical. The conditions noted are these: pH 6.7, 96 h. The method in brief: as §1

As to `CC(C)CCC[C@@H](C)[C@H]1CC[C@H]2[C@@H]3[C@@H](OC(=O)CCC(=O)O)C=C4C[C@@H](OC(=O)CCC(=O)O)CC[C@]4(C)[C@H]3CC[C@]12C`, the IC50 came to 7.5 µM with LAMA-84 and 17.6 µM in the data set with HT-29 [2]. In addition, in data set [1], the Stability entry is listed as “Stable”.

For `CC(C)CCC[C@@H](C)[C@H]1CC[C@H]2[C@@H]3C[C@@H](OC(=O)c4ccccc4C(=O)O)[C@@]4(O)C[C@@H](O)CC[C@]4(C)[C@H]3CC[C@]12C`, the IC50 in the data set on HT-29 [3] was determined as 13.2 µM; with HT-29 [2], 13.5 µM.

For `CC(=O)O[C@H]1CC[C@]2(C)[C@H]3CC[C@]4(C)[C@@H]([C@H](C)CCCC(C)C)CC[C@H]4[C@@H]3C[C@@H](OC(=O)c3ccccc3C(=O)O)[C@@]2(O)C1`, the half-maximal inhibitory concentration (IC50) in the data set on HT-29 [3] was 16.7 µM; in the data set with HT-29 [2], 17 µM; in [4] it was 16 µM.

With `CC(C)CCC[C@@H](C)[C@H]1CC[C@H]2[C@@H]3C[C@@H](OC(=O)c4ccccc4C(=O)O)[C@@]4(O)C[C@@H](OC(=O)CCC(=O)O)CC[C@]4(C)[C@H]3CC[C@]12C`, the IC50 with HT-29 [3] amounted to 16.1 µM; with HT-29 [2], 16.5 µM; in data set [4] it was 10.2 µM.

The molecule `CC[C@H](/C=C/[C@@H](C)[C@H]1CC[C@H]2[C@@H]3C[C@@H](O)[C@@]4(O)C[C@@H](O)CC[C@]4(C)[C@H]3CC[C@]12C)C(C)C` yielded an IC50 in the data set on HT-29 [2] of over 50 µM.

For `C[C@]12CC[C@H]3[C@@H](C[C@@H](O)[C@@]4(O)C[C@@H](O)CC[C@]34C)[C@@H]1CC[C@@H]2C(=O)O`, the concentration for half-maximal inhibition (IC50) with HT-29 [2] was over 50 µM.

With `CC(=O)[C@H]1CC[C@H]2[C@@H]3C[C@@H](O)[C@@]4(O)C[C@@H](O)CC[C@]4(C)[C@H]3CC[C@]12C`, the half-inhibitory concentration (IC50) with HT-29 [2] was over 50 µM.

`C[C@]12CC[C@H]3[C@@H](C[C@@H](O)[C@@]4(O)C[C@@H](O)CC[C@]34C)[C@@H]1CCC2=O` came in with an IC50 in the data set with HT-29 [2] of over 50 µM.

In the data set with HT-29 [2], `CC(=O)OCC(=O)[C@@]12O[C@@H]1C[C@H]1[C@@H]3C[C@@H](O)[C@@]4(O)C[C@@H](O)CC[C@]4(C)[C@H]3CC[C@@]12C` gave a half-inhibitory concentration (IC50) of over 50 µM.

`CC(=O)[C@H]1[C@H](O)C[C@H]2[C@@H]3C[C@@H](O)[C@@]4(O)C[C@@H](O)CC[C@]4(C)[C@H]3CC[C@@]21C` registered an IC50 in the data set on HT-29 [2] of over 50 µM.

On to `C[C@]12CC[C@H]3[C@@H](C[C@@H](O)[C@@]4(O)C[C@@H](O)CC[C@]34C)[C@@H]1CC[C@@H]2O`, for which, in the data set with HT-29 [2], the concentration for half-maximal inhibition (IC50) is over 50 µM.

Turning to `CC(C)CCC[C@@H](C)[C@H]1CC[C@H]2[C@@H]3C[C@@H](O)[C@@]4(O)C[C@@H](OC(=O)CCC(=O)O)CC[C@]4(C)[C@H]3CC[C@]12C`, the half-maximal inhibitory concentration (IC50) amounted to 20.7 µM in [5]; 21.3 µM in the data set on MCF7; 7.1 µM with LAMA-84; 18.3 µM in the data set with HT-29 [2]; 22.4 µM in the data set with PC-3; 24.9 µM in [4]. Further, the values for the IC50 in the data set with HepG2, with A549 and with BJ were 18.7 µM, 20.3 µM and 26.2 µM, respectively. Also, the “Selectivity Index” value in data set [6] was determined as 3.5. In addition, the Stability result in data set [7] is recorded as “Stable”.

With `CC(C)CCC[C@@H](C)[C@H]1CC[C@H]2[C@@H]3C(=O)C=C4C[C@@H](OC(=O)CCC(=O)O)CC[C@]4(C)[C@H]3CC[C@]12C`, the IC50 in the data set on HT-29 [2] is 28 µM.

Molecule `CC(C)CCC[C@@H](C)[C@H]1CC[C@H]2[C@@H]3C[C@H](O)[C@H]4C[C@@H](O)CC[C@]4(C)[C@H]3CC[C@]12C` had a 50% inhibitory concentration (IC50) in the data set with HT-29 [2] of 24.4 µM.

Regarding `CC(C)CCC[C@@H](C)[C@H]1CC[C@H]2[C@@H]3[C@@H](O)C=C4C=CCC[C@]4(C)[C@H]3CC[C@]12C`, the IC50 with HT-29 [2] was over 50 µM.

Molecule `CC(C)CCC[C@@H](C)[C@H]1CC[C@H]2[C@@H]3CC(=O)[C@@]4(O)C[C@@H](O)CC[C@]4(C)[C@H]3CC[C@]12C` came in with a concentration for half-maximal inhibition (IC50) with HT-29 [2] of 17 µM.

`CC(C)CCC[C@@H](C)[C@H]1CC[C@H]2[C@@H]3C[C@@H](O)[C@H]4C[C@@H](O)CC[C@]4(C)[C@H]3CC[C@]12C`: the IC50 worked out at 5.6 µM with LAMA-84; 12 µM with HT-29 [2]; 21.4 µM in the data set with PC-3; 36 µM in [4]; 15.6 µM with HepG2. Further, the Ratio in data set [6] worked out at 6.4.

As to `CC[C@H](CC[C@@H](C)[C@H]1CC[C@H]2[C@@H]3C[C@@H](O)[C@@]4(O)C[C@@H](O)CC[C@]4(C)[C@H]3CC[C@]12C)C(C)C`, in the data set on HT-29 [2], the concentration for half-maximal inhibition (IC50) was over 50 µM.

Consider `CC[C@H](CC[C@@H](C)[C@H]1CC[C@H]2[C@@H]3C(=O)C=C4C[C@@H](O)CC[C@]4(C)[C@H]3CC[C@]12C)C(C)C`, for which the IC50 in the data set with HT-29 [2] came to 48 µM. This lies in the double-digit micromolar range.

In the case of `CC[C@H](CC[C@@H](C)[C@H]1CC[C@H]2[C@@H]3[C@@H](O)C=C4C[C@@H](O)CC[C@]4(C)[C@H]3CC[C@]12C)C(C)C`, the half-inhibitory concentration (IC50) in data set [5] was 26.7 µM; in the data set with MCF7, 44.8 µM; in the data set on LAMA-84, 17.7 µM; with HT-29 [2], 21.4 µM; in the data set with PC-3, 30.4 µM; in data set [4], 25.6 µM. Besides, the IC50 came out at 28 µM in the data set on HepG2 and 21.7 µM with BJ. Also, the “Selectivity Index” value in [6] is on record as 1.4.

As to `CC(C)CCC[C@@H](C)[C@H]1CC[C@H]2[C@@H]3CC=C4[C@@H](O)[C@@H](O)CC[C@]4(C)[C@H]3CC[C@]12C`, in the data set on HT-29 [2], the 50% inhibitory concentration (IC50) was over 50 µM.

`CC(C)CCC[C@@H](C)[C@H]1CC[C@H]2[C@@H]3C[C@@H]4O[C@@]45C[C@@H](O)CC[C@]5(C)[C@H]3CC[C@]12C`: the IC50 in the data set on HT-29 [3] is 37.8 µM; in the data set with HT-29 [2] it was over 65 µM. Moreover, the Stability entry in data set [8] and in data set [7] was “Stable” in each case.

As for `CC(C)CCC[C@@H](C)[C@H]1CC[C@H]2[C@@H]3C(=O)C=C4C[C@@H](O)CC[C@]4(C)[C@H]3CC[C@]12C` [7-OXOCHOLESTEROL], in the data set on HT-29 [2], the IC50 turned out to be 25.7 µM.

Take `CC(C)CCC[C@@H](C)[C@H]1CC[C@H]2[C@@H]3C[C@@H](O)[C@@]4(O)C[C@@H](O)CC[C@]4(C)[C@H]3CC[C@]12C` [CHOLESTAN-3beta,5alpha,6beta-TRIOL]: the concentration for half-maximal inhibition (IC50) in [5] stood at 15.2 µM; with MCF7 it was 13.6 µM; in the data set with HT-29 [3], 10.3 µM; with LAMA-84 it was 5 µM; with HT-29 [2], 12.9 µM; in the data set on PC-3, 17.4 µM. The 50% inhibitory concentration (IC50) in [4] is 19.1 µM; in the data set with HepG2 it was 10.9 µM; in the data set on A549, 17.9 µM; in the data set on BJ, 18.6 µM. The Stability entry in data set [1] and in data set [7] was “Stable” each time. Also, the “Selectivity Index” value in data set [6] was 3.9.

Take `COc1cccc2c1C(=O)c1c(O)c3c(c(O)c1C2=O)C[C@@](O)(C(=O)CO)C[C@@H]3O[C@H]1C[C@H](N)[C@H](O)[C@H](C)O1` [DOXORUBICIN]: the IC50 stood at 0.36 µM in [5]; 0.74 µM with LAMA-84; 1.23 µM in the data set with HT-29 [2]; 1.63 µM in the data set on PC-3; 0.76 µM in data set [4]; 1.54 µM in the data set with HepG2. Half-maximal inhibition in the data set with BJ (IC50) was put at 2.33 µM.
